From ChEMBL document CHEMBL4257561, “7-Deacetyl-10-alkylthiocolchicine derivatives - new compounds with potent anticancer and fungicidal activity” (Medchemcomm, 2018)
≈ marks a conversion by molar mass, not a printed value.

Assays:
Aspergillus niger [1] = experiment: microbe, parasite or virus in culture; assay type: functional; conditions: van Tiegen BAM4 ATCC 6275, 168 h
Trichoderma viride [2] = experiment: Antifungal activity against Trichoderma viride Pers after 7 days by microtiter method; assay type: functional; conditions: 168 h
Aureobasidium pullulans [3] = experiment: microbe, parasite or virus in culture; assay type: functional; conditions: BAM10 ATCC 9348, 168 h
Paecilomyces variotii [4] = experiment: microbe, parasite or virus in culture; assay type: functional; conditions: BAM19 ATCC 18502, 168 h
Chaetomium globosum [5] = experiment: microbe, parasite or virus in culture; assay type: functional; conditions: BAM12 ATCC 6205, 168 h
Talaromyces funiculosus [6] = experiment: microbe, parasite or virus in culture; assay type: functional; conditions: BAM22 ATCC 11797, 168 h
Penicillium cyclopium [7] = experiment: Antifungal activity against Penicillium cyclopium Westling after 7 days by microtiter method; assay type: functional; conditions: 168 h
Aspergillus versicolor [8] = experiment: microbe, parasite or virus in culture; assay type: functional; conditions: BAM8 ATCC 11730, 168 h
Chaetomium globosum [9] = experiment: Fungicidal activity against Chaetomium globosum BAM12 ATCC 6205 after 7 days by microtiter method; assay type: functional; conditions: BAM12 ATCC 6205, 168 h
Procedure, shortened: (§1)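 Single-spore isolates kept on PDA slants. Spore suspensions ([…] CFU/mL) taken from two-week slants. Compound stock was 10 mg in 200 µL methanol; 10 µL of stock added to 100 µL PDA (39 g/L) per well, then 10 µL spores. Incubated aerobically 7 days, 28±1°C, RH >95%, dark. Growth scored on a three-point scale (+/±/−). Triplicates, with untreated and IPBC controls.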

SK-OV-3 [10] = experiment: cells; assay type: functional, cell-based; conditions: Homo sapiens, SK-OV-3, 72 h
Talaromyces funiculosus [11] = experiment: Fungicidal activity against Penicillium funiculosum BAM22 ATCC 11797 after 7 days by microtiter method; assay type: functional; conditions: BAM22 ATCC 11797, 168 h
Procedure, shortened: as §1

MCF7 = experiment: cells; assay type: functional, cell-based; conditions: Homo sapiens, MCF7, 72 h
Aspergillus versicolor [12] = experiment: Fungicidal activity against Aspergillus versicolor BAM8 ATCC 11730 after 7 days by microtiter method; assay type: functional; conditions: BAM8 ATCC 11730, 168 h
Procedure, shortened: as §1

MDA-MB-231 = experiment: cells; assay type: functional, cell-based; conditions: Homo sapiens, MDA-MB-231, 72 h
LoVo = experiment: cells; assay type: functional, cell-based; conditions: Homo sapiens, 72 h
SK-OV-3 [13] = experiment: cells; assay type: functional, cell-based; conditions: Homo sapiens, SK-OV-3, 72 h; remark: listed apart in the source
cells = assay type: cell-based; conditions: Homo sapiens, 72 h
Aspergillus niger [14] = experiment: Fungicidal activity against Aspergillus niger van Tiegen BAM4 ATCC 6275 after 7 days by microtiter method; assay type: functional; conditions: van Tiegen BAM4 ATCC 6275, 168 h
Procedure, shortened: as §1

Paecilomyces variotii [15] = experiment: Fungicidal activity against Paecilomyces variotii BAM19 ATCC 18502 after 7 days by microtiter method; assay type: functional; conditions: BAM19 ATCC 18502, 168 h
Procedure, shortened: as §1

Trichoderma viride [16] = experiment: Fungicidal activity against Trichoderma viride Pers after 7 days by microtiter method; assay type: functional; conditions: 168 h
Procedure, shortened: as §1

Aureobasidium pullulans [17] = experiment: Fungicidal activity against Aureobasidium pullulans BAM10 ATCC 9348 after 7 days by microtiter method; assay type: functional; conditions: BAM10 ATCC 9348, 168 h
Procedure, shortened: as §1

Penicillium cyclopium [18] = experiment: Fungicidal activity against Penicillium cyclopium Westling after 7 days by microtiter method; assay type: functional; conditions: 168 h
Procedure, shortened: as §1

DLD-1 = experiment: cells; assay type: functional, cell-based; conditions: Homo sapiens, DLD-1, 72 h

| SMILES | MFC (Aspergillus niger [1]) | MFC (Trichoderma viride [2]) | MIC (Aureobasidium pullulans [3]) | MFC (Paecilomyces variotii [4]) | MIC (Chaetomium globosum [5]) | MFC (Talaromyces funiculosus [6]) | MIC (Penicillium cyclopium [7]) | MFC (Aspergillus versicolor [8]) | MFC (Chaetomium globosum [9]) | IC50 (SK-OV-3 [10]) | MFC (Talaromyces funiculosus [11]) | MFC (Aspergillus versicolor [12]) | IC50 (LoVo) | IC50 (SK-OV-3 [13]) | IC50 (cells) | MFC (Aspergillus niger [14]) | MFC (Paecilomyces variotii [15]) | MFC (Trichoderma viride [16]) | MFC (Aureobasidium pullulans [17]) | MFC (Penicillium cyclopium [18]) | further results |
| --- | --- | --- | --- | --- | --- | --- | --- | --- | --- | --- | --- | --- | --- | --- | --- | --- | --- | --- | --- | --- | --- |
| CCCCSc1ccc2c(cc1=O)[C@@H](NC(C)=O)CCc1cc(OC)c(OC)c(OC)c1-2 | > 4000 µg/mL | > 4000 µg/mL | > 4000 µg/mL | > 4000 µg/mL | > 4000 µg/mL | > 4000 µg/mL | > 4000 µg/mL | > 4000 µg/mL | – | – | – | – | – | – | – | – | – | – | – | – | – |
| COc1cc2c(c(OC)c1OC)-c1ccc(SC(C)C)c(=O)cc1[C@@H](N)CC2 | > 4000 µg/mL | 2000 µg/mL (≈ 4980 µM) | 260 µg/mL (≈ 648 µM) | 1000 µg/mL (≈ 2490 µM) | 130 µg/mL (≈ 324 µM) | 1000 µg/mL (≈ 2490 µM) | 500 µg/mL (≈ 1250 µM) | > 4000 µg/mL | 130 µg/mL (≈ 324 µM) | 27 nM | 1000 µg/mL (≈ 2490 µM) | > 4000 µg/mL | 130 nM | 4 nM | 1680 nM | > 4000 µg/mL | 1000 µg/mL (≈ 2490 µM) | 2000 µg/mL (≈ 4980 µM) | 260 µg/mL (≈ 648 µM) | 500 µg/mL (≈ 1250 µM) | IC50 (MCF7): 4900 nM; IC50 (MDA-MB-231): 5000 nM; IC50 (DLD-1): 6260 nM |
| CCCCSc1ccc2c(cc1=O)[C@@H](N)CCc1cc(OC)c(OC)c(OC)c1-2 | > 4000 µg/mL | 2000 µg/mL (≈ 4810 µM) | 260 µg/mL (≈ 626 µM) | 1000 µg/mL (≈ 2410 µM) | 130 µg/mL (≈ 313 µM) | 1000 µg/mL (≈ 2410 µM) | 260 µg/mL (≈ 626 µM) | > 4000 µg/mL | 130 µg/mL (≈ 313 µM) | 62 nM | 1000 µg/mL (≈ 2410 µM) | > 4000 µg/mL | 1870 nM | 9 nM | 2170 nM | > 4000 µg/mL | 1000 µg/mL (≈ 2410 µM) | 2000 µg/mL (≈ 4810 µM) | 260 µg/mL (≈ 626 µM) | 260 µg/mL (≈ 626 µM) | IC50 (MCF7): 1460 nM; IC50 (MDA-MB-231): 4180 nM; IC50 (DLD-1): 720 nM |
| CCSc1ccc2c(cc1=O)[C@@H](N)CCc1cc(OC)c(OC)c(OC)c1-2 | > 4000 µg/mL | > 4000 µg/mL | > 4000 µg/mL | > 4000 µg/mL | > 4000 µg/mL | > 4000 µg/mL | > 4000 µg/mL | > 4000 µg/mL | – | 409 nM | – | – | 390 nM | 305 nM | 150 nM | – | – | – | – | – | IC50 (MCF7): 1620 nM; IC50 (MDA-MB-231): 3550 nM; IC50 (DLD-1): 510 nM |
| CCSc1ccc2c(cc1=O)[C@@H](NC(C)=O)CCc1cc(OC)c(OC)c(OC)c1-2 | > 4000 µg/mL | > 4000 µg/mL | > 4000 µg/mL | > 4000 µg/mL | > 4000 µg/mL | > 4000 µg/mL | > 4000 µg/mL | > 4000 µg/mL | – | – | – | – | – | – | – | – | – | – | – | – | – |
| CCCSc1ccc2c(cc1=O)[C@@H](N)CCc1cc(OC)c(OC)c(OC)c1-2 | > 4000 µg/mL | 2000 µg/mL (≈ 4980 µM) | > 4000 µg/mL | 1000 µg/mL (≈ 2490 µM) | > 4000 µg/mL | 2000 µg/mL (≈ 4980 µM) | 2000 µg/mL (≈ 4980 µM) | > 4000 µg/mL | > 4000 µg/mL | 46 nM | 2000 µg/mL (≈ 4980 µM) | > 4000 µg/mL | 3830 nM | 22 nM | 670 nM | > 4000 µg/mL | 1000 µg/mL (≈ 2490 µM) | 2000 µg/mL (≈ 4980 µM) | > 4000 µg/mL | 2000 µg/mL (≈ 4980 µM) | IC50 (MCF7): 2080 nM; IC50 (MDA-MB-231): 4240 nM; IC50 (DLD-1): 3420 nM |
| CCCCNC(=O)OCC#CI [IODOCARB] | 2 µg/mL (≈ 7.12 µM) | 100 µg/mL (≈ 356 µM) | 1 µg/mL (≈ 3.56 µM) | 2 µg/mL (≈ 7.12 µM) | 5 µg/mL (≈ 17.8 µM) | 2 µg/mL (≈ 7.12 µM) | 2 µg/mL (≈ 7.12 µM) | 2 µg/mL (≈ 7.12 µM) | 5 µg/mL (≈ 17.8 µM) | – | 2 µg/mL (≈ 7.12 µM) | 2 µg/mL (≈ 7.12 µM) | – | – | – | 2 µg/mL (≈ 7.12 µM) | 2 µg/mL (≈ 7.12 µM) | 100 µg/mL (≈ 356 µM) | 1 µg/mL (≈ 3.56 µM) | 2 µg/mL (≈ 7.12 µM) | – |
| COc1cc2c(c(OC)c1OC)-c1ccc(OC)c(=O)cc1[C@@H](NC(C)=O)CC2 [COLCHICINE] | > 4000 µg/mL | > 4000 µg/mL | 0.001 µg/mL (≈ 0.0025 µM) | > 4000 µg/mL | > 4000 µg/mL | > 4000 µg/mL | > 4000 µg/mL | > 4000 µg/mL | > 4000 µg/mL | 210 nM | > 4000 µg/mL | > 4000 µg/mL | 119 nM | 198 nM | 586 nM | > 4000 µg/mL | > 4000 µg/mL | > 4000 µg/mL | 0.001 µg/mL (≈ 0.0025 µM) | > 4000 µg/mL | IC50 (MCF7): 41 nM; IC50 (MDA-MB-231): 25 nM; IC50 (DLD-1): 43 nM |
| COc1cccc2c1C(=O)c1c(O)c3c(c(O)c1C2=O)C[C@@](O)(C(=O)CO)C[C@@H]3O[C@H]1C[C@H](N)[C@H](O)[C@H](C)O1 [DOXORUBICIN] | – | – | – | – | – | – | – | – | – | 128 nM | – | – | 78.3 nM | 32.6 nM | 850 nM | – | – | – | – | – | IC50 (DLD-1): 145 nM |
| COc1cc2c(c(OC)c1OC)-c1ccc(SC(C)C)c(=O)cc1[C@@H](NC(C)=O)CC2 | > 4000 µg/mL | > 4000 µg/mL | > 4000 µg/mL | > 4000 µg/mL | > 4000 µg/mL | > 4000 µg/mL | > 4000 µg/mL | > 4000 µg/mL | – | – | – | – | – | – | – | – | – | – | – | – | – |
| O=C(/C=C/c1ccccc1)c1ccccc1 [CHALCONE] | 65 µg/mL (≈ 312 µM) | 500 µg/mL (≈ 2400 µM) | 500 µg/mL (≈ 2400 µM) | 1000 µg/mL (≈ 4800 µM) | 130 µg/mL (≈ 624 µM) | 130 µg/mL (≈ 624 µM) | 260 µg/mL (≈ 1250 µM) | 2000 µg/mL (≈ 9600 µM) | 130 µg/mL (≈ 624 µM) | – | 130 µg/mL (≈ 624 µM) | 2000 µg/mL (≈ 9600 µM) | – | – | – | 65 µg/mL (≈ 312 µM) | 1000 µg/mL (≈ 4800 µM) | 500 µg/mL (≈ 2400 µM) | 500 µg/mL (≈ 2400 µM) | 260 µg/mL (≈ 1250 µM) | – |
| CCCSc1ccc2c(cc1=O)[C@@H](NC(C)=O)CCc1cc(OC)c(OC)c(OC)c1-2 | > 4000 µg/mL | > 4000 µg/mL | > 4000 µg/mL | > 4000 µg/mL | > 4000 µg/mL | > 4000 µg/mL | > 4000 µg/mL | > 4000 µg/mL | – | – | – | – | – | – | – | – | – | – | – | – | – |
